Data as given in ChEMBL document CHEMBL5096224, “First-in-Class Dual Mechanism Ferroptosis-HDAC Inhibitor Hybrids” (J Med Chem, 2022).
Active and inactive are the calls of the source. The calls are words filed in the database; no cut-off is given here.

Assays:
NCI-H522 [1] = test: Cytotoxicity against human NCI-H522 cells assessed as cell growth inhibition incubated for 24 hrs by MTT assay; assay type: functional, cell-based
Histone deacetylase 1 = Histone deacetylase 1 (Homo sapiens, UniProt Q13547); test: Inhibition of full length his6/FLAG-tagged human recombinant HDAC1(1 to 482 residues) expressed in Sf9 insect cells
MOLT-4 = test: Cytotoxicity against human MOLT-4 cells assessed as cell growth inhibition incubated for 24 hrs by MTT assay; assay type: functional, cell-based
HOP-62 = test: Cytotoxicity against human HOP-62 cells assessed as cell growth inhibition incubated for 24 hrs by MTT assay; assay type: functional, cell-based
A549 = test: Cytotoxicity against human A549 cells assessed as cell growth inhibition incubated for 24 hrs by MTT assay; assay type: functional, cell-based
NCI-H23 = test: Cytotoxicity against human NCI-H23 cells assessed as cell growth inhibition at 10 uM incubated for 24 hrs by MTT assay; conditions: NCI-H23, 24 h
NCI-H522 [2] = test: Induction of cell cycle arrest in human NCI-H522 cells assessed as accumulation at S phase 5 uM incubated for 24 to 72 hrs by PI staining based flow cytometric analysis; assay type: functional; conditions: time lower […], time upper […]
NCI-H522 [3] = test: Induction of ferroptosis in human NCI-H522 cells assessed as viability at 5 uM incubated at 0.2 to 10.2 hrs by microscopic analysis; assay type: functional, cell-based; conditions: time 0.2-10.2 hrs
Summary of the method: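 Time-lapse imaging used NCI-H522 cells adhered overnight and equilibrated to 10% CO2, held in sealed flasks on a 37 °C stage. Frames were taken every 12 min, 300 in total, with a ×40 objective. For Kaplan–Meier curves, at least 100 cells were scored, with death counted per 1 h or 0.2 h interval.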

HL-60 = test: Cytotoxicity against human HL-60 cells assessed as cell growth inhibition incubated for 24 hrs by MTT assay; assay type: functional, cell-based
NCI-H522 [4] = test: Cytotoxicity against human NCI-H522 cells assessed as reduction in cell survival at 1 to 5 uM incubated for 3 days in presence of ferroptosis inhibitor, liproxstatin-1 by methylene blue staining based analysis; assay type: functional; conditions: dose 1-5 µM, time 3.0 day
K562 = test: Cytotoxicity against human K562 cells assessed as cell growth inhibition incubated for 24 hrs by MTT assay; assay type: functional, cell-based
HOP-92 = test: Cytotoxicity against human HOP-92 cells assessed as cell growth inhibition incubated for 24 hrs by MTT assay; assay type: functional, cell-based
Summary of the method: (§1)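 Run within the NCI-60 DTP screen: a single-dose test at 10 μM across about sixty human tumour lines, read as Growth % and mean inhibition. Selected compounds then went to a five-dose assay to derive GI50. Both were single experiments without replicates.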

[5] = molecular target: T1, Protein deacetylase HDAC6 (Homo sapiens, UniProt Q9UBN7); test: Inhibition of full length C-terminal FLAG-tagged human recombinant HDAC6 expressed inSf9 insect cells; design: species or system Sf9
T1 sequence (Q9UBN7 whole entry): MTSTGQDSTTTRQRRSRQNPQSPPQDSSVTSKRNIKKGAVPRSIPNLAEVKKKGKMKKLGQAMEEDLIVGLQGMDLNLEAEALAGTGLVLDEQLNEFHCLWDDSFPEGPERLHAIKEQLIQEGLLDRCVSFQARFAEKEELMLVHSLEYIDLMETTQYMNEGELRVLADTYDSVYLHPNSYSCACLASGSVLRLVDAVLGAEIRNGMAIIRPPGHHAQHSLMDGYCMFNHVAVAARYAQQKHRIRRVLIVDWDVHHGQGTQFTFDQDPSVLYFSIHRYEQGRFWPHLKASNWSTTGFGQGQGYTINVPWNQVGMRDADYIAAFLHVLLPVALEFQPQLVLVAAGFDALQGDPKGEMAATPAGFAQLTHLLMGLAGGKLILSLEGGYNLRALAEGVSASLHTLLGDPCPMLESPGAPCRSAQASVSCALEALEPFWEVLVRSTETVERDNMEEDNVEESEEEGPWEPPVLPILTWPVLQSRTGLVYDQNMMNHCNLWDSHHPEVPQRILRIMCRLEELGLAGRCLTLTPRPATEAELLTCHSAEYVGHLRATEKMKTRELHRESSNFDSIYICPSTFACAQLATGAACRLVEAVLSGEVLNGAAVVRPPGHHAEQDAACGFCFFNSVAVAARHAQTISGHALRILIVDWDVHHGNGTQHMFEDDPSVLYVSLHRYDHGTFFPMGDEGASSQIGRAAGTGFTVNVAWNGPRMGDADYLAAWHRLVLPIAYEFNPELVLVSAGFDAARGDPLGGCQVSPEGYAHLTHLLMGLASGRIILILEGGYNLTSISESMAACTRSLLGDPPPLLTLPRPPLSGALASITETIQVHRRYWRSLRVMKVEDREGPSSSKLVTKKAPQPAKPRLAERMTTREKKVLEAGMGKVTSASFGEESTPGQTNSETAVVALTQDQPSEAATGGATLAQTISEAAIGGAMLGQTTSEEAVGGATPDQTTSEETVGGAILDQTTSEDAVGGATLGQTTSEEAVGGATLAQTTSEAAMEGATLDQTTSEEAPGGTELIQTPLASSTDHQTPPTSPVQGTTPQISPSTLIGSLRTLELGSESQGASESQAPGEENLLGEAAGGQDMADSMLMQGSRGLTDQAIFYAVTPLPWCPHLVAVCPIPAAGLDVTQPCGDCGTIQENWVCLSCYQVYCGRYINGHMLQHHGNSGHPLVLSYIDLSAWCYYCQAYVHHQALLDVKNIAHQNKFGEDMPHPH

[6] = Neurotoxicity in human SH-SY5Y cells assessed as decrease in cell viability at 2.32 uM incubated for 3 days; assay type: toxicity, cell-based; conditions: 72 h, time 3 day
Summary of the method: (§2)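 SH-SY5Y cells were grown on poly-D-lysine in DMEM/F12 with 10% FBS and seeded at 15,000/well 36 h before dosing, with DMSO as vehicle. Viability was read by MTT: 2 h at 37 °C, then solubilization for 1 h and absorbance at 570. Data are triplicates from three separate experiments.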

[7] = Cytotoxicity against human WI-38 cells assessed as reduction in cell survival incubated for 30 mins by methylene blue staining based analysis
RPMI-8226 = test: Cytotoxicity against human RPMI-8226 cells assessed as cell growth inhibition incubated for 24 hrs by MTT assay; conditions: RPMI-8226, 24 h
NCI-H522 [8] = test: Induction of ferroptosis in human NCI-H522 cells assessed as induction of lipid peroxidase accumulation at 10 uM incubated for 6 hrs by C11-BODIPY-581/591 staining based flow cytometry analysis; assay type: functional, cell-based
Summary of the method: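 NCI-H522 cells were plated overnight to about 70% density and treated at 10 μM. C11-BODIPY 581/591 (1 μM) was added at the time of treatment. After 6 h, cells were trypsinized, washed, resuspended in PBS with 2% FBS and analysed by flow cytometry, 20 × 10³ cells per sample.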

NCI-H460 = test: Cytotoxicity against human NCI-H460 cells assessed as cell growth inhibition incubated for 24 hrs by MTT assay; assay type: functional, cell-based
NCI-H226 = test: Cytotoxicity against human NCI-H226 cells assessed as cell growth inhibition incubated for 24 hrs by MTT assay; assay type: functional, cell-based
NCI-H522 [9] = test: Induction of cell cycle arrest in human NCI-H522 cells assessed as accumulation at G2/M phase 5 uM incubated for 24 to 72 hrs by PI staining based flow cytometric analysis; assay type: functional; conditions: time lower […], time upper […]
[10] = tested on: Panel NCI-60 (60 carcinoma cell lines); test: Cytotoxicity against human NCI-60 cells assessed as cell growth inhibition incubated for 24 hrs by MTT assay; assay type: functional, cell-based; summary of the method: as §1
NCI-H522 [11] = test: Induction of cell cycle arrest in human NCI-H522 cells assessed as accumulation at G1 phase 5 uM incubated for 24 to 72 hrs by PI staining based flow cytometric analysis; assay type: functional; conditions: time lower […], time upper […]
Histone deacetylase 3 = Histone deacetylase 3 (Homo sapiens, UniProt O15379); test: Inhibition of full length C-terminal his6/FLAG-tagged human recombinant HDAC3 ([…]) expressed in Sf9 insect cells
SF-539 = test: Cytotoxicity against human SF-539 cells assessed as cell growth inhibition incubated for 24 hrs by MTT assay; conditions: SF-539, 24 h
EKVX = test: Cytotoxicity against human EKVX cells assessed as cell growth inhibition incubated for 24 hrs by MTT assay; assay type: functional, cell-based; summary of the method: as §1
SR = test: Cytotoxicity against human SR cells assessed as cell growth inhibition incubated for 24 hrs by MTT assay; assay type: functional, cell-based
Histone deacetylase 2 = Histone deacetylase 2 (Homo sapiens, UniProt Q92769)
Histone deacetylase 8 = molecular target: T2, Histone deacetylase 8 (Homo sapiens, UniProt Q9BY41); test: Inhibition of full length C-terminal his-tagged human recombinant HDAC8 expressed in Sf9 insect cells
T2 sequence (Q9BY41 whole entry): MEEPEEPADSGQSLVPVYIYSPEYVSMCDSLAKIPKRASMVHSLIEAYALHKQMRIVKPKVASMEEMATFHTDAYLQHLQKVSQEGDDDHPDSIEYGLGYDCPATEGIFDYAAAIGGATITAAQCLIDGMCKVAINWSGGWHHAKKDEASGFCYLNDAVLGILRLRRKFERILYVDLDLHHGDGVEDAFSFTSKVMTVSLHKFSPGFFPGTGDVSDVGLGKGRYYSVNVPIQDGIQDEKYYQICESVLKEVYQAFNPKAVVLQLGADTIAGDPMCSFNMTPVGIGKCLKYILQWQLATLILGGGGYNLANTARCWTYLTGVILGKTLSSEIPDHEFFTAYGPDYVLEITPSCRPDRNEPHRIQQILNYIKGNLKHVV

NCI-H322M = test: Cytotoxicity against human NCI-H322M cells assessed as cell growth inhibition incubated for 24 hrs by MTT assay; assay type: functional, cell-based; summary of the method: as §1
[12] = Neurotoxicity in human SH-SY5Y cells assessed as decrease in cell viability at 20 to 80 uM incubated for 3 days; assay type: toxicity, cell-based; conditions: 72 h, dose 20-80 µM, time 3 day; summary of the method: as §2
[13] = Neurotoxicity in human SH-SY5Y cells assessed as decrease in cell viability at 6.665 uM incubated for 3 days; assay type: toxicity, cell-based; conditions: 72 h, time 3 day; summary of the method: as §2
NCI-H522 [14] = test: Cytotoxicity against human NCI-H522 cells assessed as reduction in cell survival at 1 to 5 uM incubated for 3 days in presence of Methyl 7-(2-ethynylthiazole-4-carboxamido)heptanoate by methylene blue staining based analysis; assay type: functional; conditions: dose 1-5 µM, time 3.0 day
Summary of the method: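 Cells (5000/well, n = 3, DMEM with 10% serum, 37 °C, 5% CO2) were treated the day after plating and kept for three days. […] Survival was expressed relative to DMSO.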

NCI-H522 [15] = test: Cytotoxicity against human NCI-H522 cells assessed as reduction in cell viability incubated for 30 mins by methylene blue staining based analysis; conditions: NCI-H522, 0.5 h
HCT-116 = test: Cytotoxicity against human HCT-116 cells assessed as reduction in cell viability incubated for 30 mins by methylene blue staining based analysis; conditions: HCT-116, 0.5 h
[16] = molecular target: Protein deacetylase HDAC6 (Homo sapiens) (UniProt Q9UBN7); test: Inhibition of HDAC6 in human NCI-H522 cells assessed as increase in acetylation of tubulin at 5 uM measured for 3 days by Western blot analysis; assay type: cell-based; conditions: time 3.0 day

Sequence of Histone deacetylase 1 (Q13547 whole entry, the tested form may be a part): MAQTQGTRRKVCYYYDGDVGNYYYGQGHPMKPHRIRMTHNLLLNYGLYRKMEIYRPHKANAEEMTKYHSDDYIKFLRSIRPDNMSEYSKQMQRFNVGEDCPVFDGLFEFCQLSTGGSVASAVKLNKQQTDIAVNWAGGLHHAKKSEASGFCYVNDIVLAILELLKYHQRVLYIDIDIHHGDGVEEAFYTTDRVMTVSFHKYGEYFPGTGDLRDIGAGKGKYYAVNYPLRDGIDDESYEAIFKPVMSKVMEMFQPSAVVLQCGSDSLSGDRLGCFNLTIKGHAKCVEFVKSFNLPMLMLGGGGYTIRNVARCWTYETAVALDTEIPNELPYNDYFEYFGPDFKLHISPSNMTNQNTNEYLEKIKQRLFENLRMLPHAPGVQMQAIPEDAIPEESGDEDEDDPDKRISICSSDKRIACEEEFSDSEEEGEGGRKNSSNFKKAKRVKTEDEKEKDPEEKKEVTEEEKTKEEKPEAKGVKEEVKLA
Sequence of Histone deacetylase 3 (O15379 whole entry): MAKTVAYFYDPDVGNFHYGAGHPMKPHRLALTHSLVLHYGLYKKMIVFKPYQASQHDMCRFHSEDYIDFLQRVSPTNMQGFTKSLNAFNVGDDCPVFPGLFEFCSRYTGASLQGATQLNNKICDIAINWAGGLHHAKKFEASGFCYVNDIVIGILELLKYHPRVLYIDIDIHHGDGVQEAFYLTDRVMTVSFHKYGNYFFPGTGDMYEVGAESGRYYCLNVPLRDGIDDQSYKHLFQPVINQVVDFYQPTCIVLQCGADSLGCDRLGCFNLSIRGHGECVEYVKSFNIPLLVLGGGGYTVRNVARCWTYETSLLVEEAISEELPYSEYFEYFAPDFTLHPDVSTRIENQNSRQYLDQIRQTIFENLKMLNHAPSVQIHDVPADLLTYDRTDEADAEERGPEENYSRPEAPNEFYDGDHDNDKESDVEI
Sequence of Histone deacetylase 2 (Q92769 whole entry): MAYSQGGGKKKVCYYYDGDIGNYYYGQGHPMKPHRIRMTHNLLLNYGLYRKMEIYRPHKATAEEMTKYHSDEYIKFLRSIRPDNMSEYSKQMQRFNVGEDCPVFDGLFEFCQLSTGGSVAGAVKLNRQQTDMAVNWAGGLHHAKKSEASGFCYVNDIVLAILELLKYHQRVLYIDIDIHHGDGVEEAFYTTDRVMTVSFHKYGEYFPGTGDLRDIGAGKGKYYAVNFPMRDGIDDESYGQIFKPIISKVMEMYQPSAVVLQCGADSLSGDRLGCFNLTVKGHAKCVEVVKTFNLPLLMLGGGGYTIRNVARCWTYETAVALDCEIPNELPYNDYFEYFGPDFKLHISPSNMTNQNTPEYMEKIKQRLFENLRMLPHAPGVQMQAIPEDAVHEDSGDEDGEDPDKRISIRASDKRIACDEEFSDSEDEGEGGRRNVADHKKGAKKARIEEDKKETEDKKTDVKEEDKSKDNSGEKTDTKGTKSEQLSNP

SMILES: C#Cc1nc(C(=O)NCCCCCCC(=O)NO)cs1
- Activity (NCI-H522 [1]): Active
- IC50 (Histone deacetylase 1): 67 nM
- Activity (MOLT-4): Active
- Activity (HOP-62): Active
- Activity (A549): Active
- GI50 (NCI-H23): 780 nM
- Activity (NCI-H522 [2]): Active
- Activity (NCI-H522 [3]): Active
- Activity (HL-60): Active
- Activity (NCI-H522 [4]): Active
- Activity (K562): Active
- Activity (HOP-92): Active
- IC50 [5]: 1 nM
- Activity [6]: Non-Toxic
- IC50 at 30 min [7]: 8370 nM
- GI50 (RPMI-8226): 350 nM
- Activity (NCI-H522 [8]): Active
- Activity (NCI-H460): Active
- Activity (NCI-H226): Active
- Activity (NCI-H522 [9]): Active
- Activity [10]: Active
- Activity (NCI-H522 [11]): Active
- IC50 (Histone deacetylase 3): 50 nM
- GI50 (SF-539): 1000 nM
- Activity (EKVX): Active
- Activity (SR): Active
- IC50 (Histone deacetylase 2): 93 nM
- IC50 (Histone deacetylase 8): 320 nM
- Activity (NCI-H322M): Active

SMILES: C#Cc1nc(/C=C\CCCCCC(=O)OCC)cs1
- Activity (NCI-H522 [4]): Active

SMILES: O=C(CCCCCCNC(=O)c1csc(Br)n1)NO
- Activity [12]: Toxic
- Activity [13]: Toxic
- Activity (NCI-H522 [4]): Active
- Activity (NCI-H522 [14]): Active

SMILES: C#Cc1nc(C=CCCCCCC(=O)NO)cs1
- IC50 (NCI-H522 [15]): 1670 nM
- IC50 (HCT-116): 3420 nM

SMILES: C#Cc1nc(/C=C\CCCCCC(=O)NO)cs1
- IC50 (NCI-H522 [15]): 1070 nM
- IC50 (HCT-116): 1190 nM
- IC50 (Histone deacetylase 1): 130 nM
- Activity (NCI-H522 [4]): Active
- IC50 [5]: 25 nM
- IC50 (Histone deacetylase 3): 300 nM
- IC50 (Histone deacetylase 8): 470 nM

SMILES: C#Cc1nc(/C=C/C(=O)NO)cs1
- IC50 (Histone deacetylase 1): 890 nM
- inhibition [16]: Active
- IC50 [5]: 160 nM
- IC50 (Histone deacetylase 3): 1100 nM
- IC50 (Histone deacetylase 2): 1700 nM
- IC50 (Histone deacetylase 8): 1800 nM
